From ChEMBL document CHEMBL1764971, “7-azabicyclo[2.2.1]heptane as a structural motif to block mutagenicity of nitrosamines” (Bioorg Med Chem, 2011)

Key:
[1] = test system: Salmonella typhimurium; experiment: Mutagenic activity in Salmonella Typhimurium TA100 assessed as number of revertants after 44 hrs by Ames test in presence of rat liver S9 fraction; assay type: toxicity, organism-based; conditions: salmonella enterica subsp. enterica serovar typhimurium, s9, 44 h
How it was run: (§1)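 Pre-incubation Ames method. Compound at 0.03, 0.06, 0.13, 0.25 or 0.5 mg in DMSO, mixed with 0.5 mL rat liver S9 mix (P450s plus NADPH-regenerating system) and 0.1 mL tester-strain culture. Shaken 30 min at 37 °C, then top agar added and poured onto minimal-glucose agar. Revertant colonies counted after 44 h at 37 °C. Duplicate plates, experiments repeated at least twice; mean of duplicates.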

[2] = test system: Salmonella typhimurium; experiment: Mutagenic activity in Salmonella Typhimurium TA98 assessed as number of revertants after 44 hrs by Ames test in presence of rat liver S9 fraction; assay type: toxicity, organism-based; conditions: salmonella enterica subsp. enterica serovar typhimurium, s9, 44 h; how it was run: as §1
[3] = test system: Salmonella typhimurium; experiment: Mutagenic activity in Salmonella Typhimurium TA98 assessed as number of revertants after 44 hrs by Ames test; assay type: toxicity, organism-based; conditions: salmonella enterica subsp. enterica serovar typhimurium
How it was run: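 Pre-incubation Ames method without metabolic activation. Compound at 0.03, 0.06, 0.13, 0.25 or 0.5 mg in DMSO, mixed with 0.5 mL 0.1 M sodium phosphate buffer (pH 7.4) and 0.1 mL tester-strain culture. Shaken 30 min at 37 °C, then plated in top agar on minimal-glucose agar. Colonies counted after 44 h at 37 °C. Duplicate plates, at least two experiments; mean of duplicates.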

[4] = test system: Salmonella typhimurium; experiment: Cytotoxicity against Salmonella Typhimurium TA98; assay type: organism-based; conditions: salmonella enterica subsp. enterica serovar typhimurium
[5] = test system: Salmonella typhimurium; experiment: Cytotoxicity against Salmonella Typhimurium TA98 in presence of rat liver S9 fraction; assay type: organism-based; conditions: salmonella enterica subsp. enterica serovar typhimurium

| Compound | Activity [1] | Activity [2] | Activity [3] | Activity [4] | Activity [5] |
| --- | --- | --- | --- | --- | --- |
| O=NN1Cc2ccccc2C1 | Toxic | Toxic | Non-toxic |  |  |
| COC(=O)C1C(C(=O)OC)C2c3ccccc3C1N2N=O (stereo unspecified) | Non-toxic | Non-toxic | Non-toxic |  |  |
| O=NN1CCCC1 | Toxic | Toxic | Non-toxic |  |  |
| CN1C(=O)[C@@H]2C3c4ccccc4C([C@@H]2C1=O)N3N=O | Non-toxic | Non-toxic | Non-toxic |  |  |
| COC(=O)C1CC2c3ccccc3C1N2N=O (stereo unspecified) | Non-toxic | Non-toxic | Non-toxic |  |  |
| CCOC(=O)CCN1C(=O)C2C(C1=O)C1c3ccccc3C2N1N=O (stereo unspecified) | Non-toxic | Non-toxic | Non-toxic |  |  |
| O=NN1C2CCC1c1ccccc12 | Non-toxic | Non-toxic | Non-toxic |  |  |
| O=NN1C2C=CC1c1cc([N+](=O)[O-])ccc12 (stereo unspecified) | Toxic | Toxic | Toxic |  |  |
| O=NN1C2CCC1c1cc([N+](=O)[O-])ccc12 (stereo unspecified) | Non-toxic | Non-toxic | Non-toxic |  |  |
| O=NN1C2CC(O)C1c1ccc([N+](=O)[O-])cc12 (stereo unspecified) | Toxic | Toxic | Toxic |  |  |
| COc1cc2c(cc1OC)C1CCC2N1N=O | Toxic | Toxic | Toxic |  |  |
| COC(=O)C1CC2(COCc3ccccc3)CCC1N2N=O (stereo unspecified) | Non-toxic | Non-toxic | Non-toxic |  |  |
| O=NN1C2CC(O)C1c1ccccc12 (stereo unspecified) | Non-toxic | Non-toxic | Non-toxic |  |  |
| O=NN1C2c3ccccc3C1C1C(=O)N(c3ccccc3)C(=O)C12 (stereo unspecified) | Non-toxic | Non-toxic | Non-toxic | Toxic | Non-toxic |
| O=NN1C2c3ccccc3C1C(C(F)(F)F)C2C(F)(F)F (stereo unspecified) | Non-toxic | Non-toxic | Non-toxic |  |  |
| O=NN1C2CCC1CC2 | Non-toxic | Non-toxic | Non-toxic |  |  |
| COCC12CCC(C(C(=O)OC)C1)N2N=O (stereo unspecified) | Non-toxic | Non-toxic | Non-toxic |  |  |
| COC(=O)C1C(C(=O)OC)C2CCC1N2N=O (stereo unspecified) | Non-toxic | Non-toxic | Non-toxic |  |  |
